In ChEMBL document CHEMBL4834441, “Design, synthesis and biological evaluation of a series of iron and copper chelating deferiprone derivatives as new agents active against Candida albicans” (Bioorg Med Chem Lett, 2021):
In brackets after ≈: the same amount, converted by molar mass. One block for each molecule: values may come before it. Activity calls are given as the source filed them.

Experiments:
Candida albicans [1] = assay: Antibiofilm activity against Candida albicans ATCC 10231 assessed as inhibition of biofilm formation; assay type: functional
In short: (§1)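 C. albicans ATCC 10231 biofilm, tested during formation and as mature (48 h) biofilm; compounds tested up to 128 μg/mL. BMIC50 taken as lowest concentration giving 50% decrease of biofilm relative to untreated growth control; three independent experiments in triplicate, median reported.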

Candida albicans [2] = assay: Antifungal activity against Candida albicans ATCC 10231; assay type: functional
In short: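 Planktonic C. albicans ATCC 10231 cells; compounds tested up to 128 μg/mL. MIC50 defined as lowest concentration producing 50% growth inhibition; three independent experiments, each in triplicate, values given as median.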

Candida albicans [3] = assay: Antibiofilm activity against Candida albicans ATCC 10231 assessed as reduction in mature biofilm; assay type: functional; in short: as §1
[4] = Metal chelating activity assessed as Fe3+-compound complex formation by UV-visible spectrophotometry
In short: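 Stoichiometry of ligand–Fe3+ complex found by Job's method of continuous variations from UV titration spectra, Job's plot read at 302 nm; stability constant (logKstab) then calculated by UV–Vis spectroscopy for the determined stoichiometry.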

[5] = Metal chelating activity assessed as Cu2+-compound complex formation by UV-visible spectrophotometry
In short: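 UV–Vis spectroscopic titration of the ligand with Cu2+. The stability constant was calculated from the spectra once the 1:1 stoichiometry was known, and is reported as logKstab ±.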

[6] = Toxicity in Galleria mellonella larvae assessed as survival at 256 ug/ml measured after 48 hrs relative to control; conditions: at 256 µg/mL
In short: (§2)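 G. mellonella larvae were injected with 20 μL of compound in sterile water containing less than 1% v/v DMSO, into the last left pro-leg. Doses were 32–512 µg/mL. Survival was scored at 24, 48 and 72 h and is given as the mean percentage of three independent experiments.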

[7] = Toxicity in Galleria mellonella larvae assessed as survival at 32 ug/ml measured after 24 hrs relative to control; conditions: at 32 µg/mL; in short: as §2
[8] = Metal chelating activity assessed as stoichiometry ratio of 1:1 for Cu2+-compound complex formation by UV-visible spectrophotometry
[9] = Toxicity in Galleria mellonella larvae assessed as survival at 256 ug/ml measured after 72 hrs relative to control; conditions: at 256 µg/mL; in short: as §2
[10] = Toxicity in Galleria mellonella larvae assessed as survival at 128 ug/ml measured after 48 hrs relative to control; conditions: at 128 µg/mL; in short: as §2
[11] = Toxicity in Galleria mellonella larvae assessed as survival at 32 ug/ml measured after 48 hrs relative to control; conditions: at 32 µg/mL; in short: as §2
[12] = Toxicity in Galleria mellonella larvae assessed as survival at 64 ug/ml measured after 24 hrs relative to control; conditions: at 64 µg/mL; in short: as §2
[13] = Toxicity in Galleria mellonella larvae assessed as survival at 32 ug/ml measured after 72 hrs relative to control; conditions: at 32 µg/mL; in short: as §2
[14] = Toxicity in Galleria mellonella larvae assessed as survival at 64 ug/ml measured after 48 hrs relative to control; conditions: at 64 µg/mL; in short: as §2
[15] = Toxicity in Galleria mellonella larvae assessed as survival at 64 ug/ml measured after 72 hrs relative to control; conditions: at 64 µg/mL; in short: as §2
Candida albicans [16] = assay: Antibiofilm activity against Candida albicans ATCC 10231 assessed as inhibition of biofilm formation in presence of Cu2+; assay type: functional, organism-based; conditions: dose 8-128 µg/ml
In short: (§3)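 C. albicans ATCC 10231 biofilm-formation assay run in culture medium enriched with increasing concentrations of Fe3+ or Cu2+. BMIC50 is the lowest drug concentration giving a 50% decrease of biofilm relative to the untreated growth control. Three independent experiments in triplicate; data reported as percentage of inhibition ± standard deviation.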

[17] = Metal chelating activity assessed as stoichiometry ratio of 1:1 for Fe3+-compound complex formation by UV-visible spectrophotometry
[18] = Toxicity in Galleria mellonella larvae assessed as survival at 512 ug/ml measured after 72 hrs relative to control; conditions: at 512 µg/mL; in short: as §2
[19] = Toxicity in Galleria mellonella larvae assessed as survival at 512 ug/ml measured after 24 hrs relative to control; conditions: at 512 µg/mL; in short: as §2
[20] = Toxicity in Galleria mellonella larvae assessed as survival at 256 ug/ml measured after 24 hrs relative to control; conditions: at 256 µg/mL; in short: as §2
Candida albicans [21] = assay: Antibiofilm activity against Candida albicans ATCC 10231 assessed as inhibition of biofilm formation in presence of Fe3+; assay type: functional, organism-based; conditions: dose 8-128 µg/ml; in short: as §3
[22] = Toxicity in Galleria mellonella larvae assessed as survival at 128 ug/ml measured after 72 hrs relative to control; conditions: at 128 µg/mL; in short: as §2
[23] = Toxicity in Galleria mellonella larvae assessed as survival at 512 ug/ml measured after 48 hrs relative to control; conditions: at 512 µg/mL; in short: as §2
[24] = Toxicity in Galleria mellonella larvae assessed as survival at 128 ug/ml measured after 24 hrs relative to control; conditions: at 128 µg/mL; in short: as §2

Compound: Cc1c(OCc2ccccc2)c(=O)ccn1CCCCNC(=O)C(C)c1ccc(C(=O)c2ccccc2)cc1 (centres undefined)
- MBIC50 (Candida albicans [1]): >128 µg/mL
- MIC50 (Candida albicans [2]): > 128 µg/mL
- MBIC50 (Candida albicans [3]): >128 µg/mL

Compound: Cc1c(O)c(=O)ccn1CCCCCCn1ccc(=O)c(O)c1C.Cl.Cl
- MBIC50 (Candida albicans [1]): >128 µg/mL
- MIC50 (Candida albicans [2]): > 128 µg/mL
- MBIC50 (Candida albicans [3]): >128 µg/mL

Compound: Cc1c(O)c(=O)ccn1C [DEFERIPRONE]
- MBIC50 (Candida albicans [1]): 32 µg/mL
- MIC50 (Candida albicans [2]): 128 µg/mL (≈ 920 µM)
- MBIC50 (Candida albicans [3]): 128 µg/mL

Compound: Cc1c(OCc2ccccc2)c(=O)ccn1CCCCNC(=O)C(C)c1ccc(CC(C)C)cc1 (centres undefined)
- MBIC50 (Candida albicans [1]): 32 µg/mL
- Activity [4]: Active
- MIC50 (Candida albicans [2]): > 128 µg/mL
- MBIC50 (Candida albicans [3]): >128 µg/mL

Compound: Cc1c(O)c(=O)ccn1CCCCNC(=O)C(C)c1ccc(C(=O)c2ccccc2)cc1 (centres undefined)
- MBIC50 (Candida albicans [1]): 128 µg/mL
- MIC50 (Candida albicans [2]): > 128 µg/mL
- MBIC50 (Candida albicans [3]): >128 µg/mL

Compound: Cc1c(O)c(=O)ccn1CCCCn1ccc(=O)c(O)c1C.Cl.Cl
- MBIC50 (Candida albicans [1]): >128 µg/mL
- MIC50 (Candida albicans [2]): > 128 µg/mL
- MBIC50 (Candida albicans [3]): >128 µg/mL

Compound: Cc1c(O)c(=O)ccn1CCCCc1ccccc1.Cl
- Activity [5]: Active
- survival at 48 h [6]: 100%
- survival at 24 h [7]: 100%
- Activity [8]: Active
- MBIC50 (Candida albicans [1]): 16 µg/mL
- survival at 72 h [9]: 100%
- Activity [4]: Active
- survival at 48 h [10]: 100%
- survival at 48 h [11]: 100%
- survival at 24 h [12]: 100%
- survival at 72 h [13]: 100%
- MIC50 (Candida albicans [2]): 16 µg/mL
- survival at 48 h [14]: 100%
- survival at 72 h [15]: 100%
- inhibition (Candida albicans [16]): Dose-Dependent Effect
- Activity [17]: Active
- survival at 72 h [18]: 86%
- survival at 24 h [19]: 100%
- survival at 24 h [20]: 100%
- inhibition (Candida albicans [21]): Dose-Dependent Effect
- MBIC50 (Candida albicans [3]): >128 µg/mL
- survival at 72 h [22]: 100%
- survival at 48 h [23]: 96%
- survival at 24 h [24]: 100%

Compound: Cc1c(OCc2ccccc2)c(=O)ccn1CCCCCCn1ccc(=O)c(OCc2ccccc2)c1C
- MBIC50 (Candida albicans [1]): >128 µg/mL
- MIC50 (Candida albicans [2]): > 128 µg/mL
- MBIC50 (Candida albicans [3]): >128 µg/mL

Compound: Cc1c(O)c(=O)ccn1CCCCCn1ccc(=O)c(O)c1C.Cl.Cl
- MBIC50 (Candida albicans [1]): 128 µg/mL
- MIC50 (Candida albicans [2]): > 128 µg/mL
- MBIC50 (Candida albicans [3]): >128 µg/mL

Compound: COc1ccccc1Cn1ccc(=O)c(O)c1C.Cl
- MBIC50 (Candida albicans [1]): >128 µg/mL
- MIC50 (Candida albicans [2]): > 128 µg/mL
- MBIC50 (Candida albicans [3]): >128 µg/mL

Compound: Cc1c(O)c(=O)ccn1CCCCNC(=O)Cc1ccc(CC(C)C)cc1
- MBIC50 (Candida albicans [1]): 64 µg/mL
- MIC50 (Candida albicans [2]): 8 µg/mL (≈ 21.6 µM)
- MBIC50 (Candida albicans [3]): 128 µg/mL

Compound: Cc1c(O)c(=O)ccn1CCCCNC(=O)Cc1ccccc1
- MBIC50 (Candida albicans [1]): >128 µg/mL
- MIC50 (Candida albicans [2]): > 128 µg/mL
- MBIC50 (Candida albicans [3]): >128 µg/mL

Compound: Cc1c(OCc2ccccc2)c(=O)ccn1CCCCCn1ccc(=O)c(OCc2ccccc2)c1C
- MBIC50 (Candida albicans [1]): >128 µg/mL
- MIC50 (Candida albicans [2]): > 128 µg/mL
- MBIC50 (Candida albicans [3]): >128 µg/mL

Compound: Cc1c(O)c(=O)ccn1CCCCNC(=O)C(C)c1ccc(CC(C)C)cc1 (centres undefined)
- Activity [5]: Active
- MBIC50 (Candida albicans [1]): 128 µg/mL
- Activity [4]: Active
- MIC50 (Candida albicans [2]): 4 µg/mL (≈ 10.4 µM)
- MBIC50 (Candida albicans [3]): >128 µg/mL

More lines, main results first:

- MIC50 (Candida albicans [2]): > 128 µg/mL
Compound: Cc1c(OCc2ccccc2)c(=O)ccn1CCCCNC(=O)Cc1ccc(CC(C)C)cc1
- MBIC50 (Candida albicans [1]): 64 µg/mL
- MBIC50 (Candida albicans [3]): >128 µg/mL

- Activity [4]: Active
- MIC50 (Candida albicans [2]): > 128 µg/mL
Compound: Cc1c(OCc2ccccc2)c(=O)ccn1CCCCc1ccccc1
- MBIC50 (Candida albicans [1]): >128 µg/mL
- MBIC50 (Candida albicans [3]): >128 µg/mL

- MIC50 (Candida albicans [2]): 32 µg/mL
Compound: Cc1c(O)c(=O)ccn1CCCc1ccccc1.Cl
- MBIC50 (Candida albicans [1]): 32 µg/mL
- MBIC50 (Candida albicans [3]): >128 µg/mL

- MIC50 (Candida albicans [2]): > 128 µg/mL
Compound: Cc1c(OCc2ccccc2)c(=O)ccn1CCCCNC(=O)Cc1ccccc1
- MBIC50 (Candida albicans [1]): >128 µg/mL
- MBIC50 (Candida albicans [3]): >128 µg/mL

- MIC50 (Candida albicans [2]): > 128 µg/mL
Compound: Cc1c(OCc2ccccc2)c(=O)ccn1CCCc1ccccc1
- MBIC50 (Candida albicans [1]): >128 µg/mL
- MBIC50 (Candida albicans [3]): >128 µg/mL

- MIC50 (Candida albicans [2]): > 128 µg/mL
Compound: Cc1c(OCc2ccccc2)c(=O)ccn1CCCn1ccnc1
- MBIC50 (Candida albicans [1]): >128 µg/mL
- MBIC50 (Candida albicans [3]): >128 µg/mL

- MIC50 (Candida albicans [2]): > 128 µg/mL
Compound: COc1ccccc1Cn1ccc(=O)c(OCc2ccccc2)c1C
- MBIC50 (Candida albicans [1]): >128 µg/mL
- MBIC50 (Candida albicans [3]): >128 µg/mL

- MIC50 (Candida albicans [2]): > 128 µg/mL
Compound: Cc1c(O)c(=O)ccn1CCCn1ccnc1.Cl
- MBIC50 (Candida albicans [1]): >128 µg/mL
- MBIC50 (Candida albicans [3]): >128 µg/mL

- MIC50 (Candida albicans [2]): > 128 µg/mL
Compound: Cc1c(OCc2ccccc2)c(=O)ccn1CCCCn1ccc(=O)c(OCc2ccccc2)c1C
- MBIC50 (Candida albicans [1]): 128 µg/mL
- MBIC50 (Candida albicans [3]): >128 µg/mL
